Here are results for two compounds from PubChem BioAssay AID2363 (The Scripps Research Institute Molecular Screening Center, 2010).

The target in the test is Protein phosphatase methylesterase 1 (Homo sapiens) (UniProt Q9Y570). Nature of the test: cellular PME-1 inhibition of PP2A demethylation, late-stage follow-up, orthogonal assay for PME-1 inhibitor project, HeLa cells, demethylated PP2A western blot (AID 2363). The conditions noted are these: demethylated PP2A western blot chemiluminescence, stronger effect = higher value. Put shortly: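 System: HeLa cells in culture with endogenous PME-1; Reagent: cellular PP2A as the PME-1 demethylation substrate; Compound dosing: 5 and 20 µM compound; Times: compound exposure of cells at 37 °C; Signal: SDS-PAGE immunoblot with HRP antibody against demethylated PP2A C-terminus, chemiluminescence; Read-out: % inhibition of PP2A demethylation.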
(In general: In western blotting, separated proteins are transferred to a membrane and probed.)

[1] abbreviates: PP2A demethylation inhibition, at 20 µM.

Chain of Protein phosphatase methylesterase 1 (Homo sapiens) (Q9Y570 whole entry, looked up): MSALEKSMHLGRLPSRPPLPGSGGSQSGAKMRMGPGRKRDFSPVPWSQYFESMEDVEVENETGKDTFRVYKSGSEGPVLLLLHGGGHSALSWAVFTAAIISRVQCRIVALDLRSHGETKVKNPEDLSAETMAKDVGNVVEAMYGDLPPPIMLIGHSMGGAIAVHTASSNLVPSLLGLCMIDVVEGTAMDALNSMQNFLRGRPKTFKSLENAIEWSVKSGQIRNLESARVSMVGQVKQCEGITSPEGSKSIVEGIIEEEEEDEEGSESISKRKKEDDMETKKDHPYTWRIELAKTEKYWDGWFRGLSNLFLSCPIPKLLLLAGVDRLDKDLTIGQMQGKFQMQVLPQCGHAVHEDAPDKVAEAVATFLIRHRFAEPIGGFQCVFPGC

Broadly, the inhibition is the percentage by which the read-out fell short of the control. Take `N#C/C(=C\c1cccn1S(=O)(=O)c1cccc(C#N)c1)S(=O)(=O)c1ccc(F)cc1`: the inhibition by setting is: under setting [1], 95%; (at 5 µM) 60%.
On to `N#C/C(=C\c1cccn1S(=O)(=O)c1cccc([N+](=O)[O-])c1)S(=O)(=O)c1ccc(F)cc1`, for which the inhibition by setting is: under setting [1], 98%; (at 5 µM) 65%.
